Data as given in ChEMBL document CHEMBL3112547, “Surface plasmon resonance using the catalytic domain of soluble guanylate cyclase allows the detection of enzyme activators” (Bioorg Med Chem Lett, 2014).
The source made the active and inactive calls. No cut-off for these calls is given here.

How the values were obtained:
[1] = target: T1, Soluble guanylate cyclase alpha1/beta1 complex (Homo sapiens) (UniProt Q02153+Q02108); experiment: Activation of human recombinant sGC subunit alpha-1/beta-1 using GTP as substrate assessed as cGMP production measured per ng of protein at 100 uM treated prior to DEA/NO addition measured after 2 mins by radioimmunoassay in presence of Mg2+; type: protein-complex assay
[2] = target: T1, Soluble guanylate cyclase alpha1/beta1 complex (Homo sapiens); experiment: Binding affinity to sGC subunit alpha-1/beta-1 catalytic domain (unknown origin) assessed as occupancy relative to control; type: protein-complex assay
Outline: (§1)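 Compounds at 100 μM in DMSO-containing running buffer, 25 °C. Injection and dissociation 30 s each, triplicate. Responses double-referenced, DMSO-corrected, control subtracted; occupancy is the fraction of immobilised sites bound, assuming 1:1 stoichiometry.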

[3] = target: T1, Soluble guanylate cyclase alpha1/beta1 complex (Homo sapiens); experiment: Binding affinity to sGC subunit alpha-1/beta-1 catalytic domain (unknown origin) at 100 uM after 30 seconds by SPR analysis; type: protein-complex assay; outline: as §1
[4] = target: T1, Soluble guanylate cyclase alpha1/beta1 complex (Homo sapiens); experiment: Binding affinity to full-length human recombinant sGC subunit alpha-1/beta-1 at 100 uM after 30 seconds by SPR analysis; type: protein-complex assay
Outline: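 Compounds at 100 μM in running buffer (10 mM HEPES pH 7.4, 150 mM NaCl, 3 mM EDTA, 0.05% P20, 1 mM DTT, 10 mM MgCl2, 5% DMSO), 25 °C. Injection and dissociation 30 s each, triplicate.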

[5] = Solubility of the compound in assay buffer in presence of 5% DMSO; type: physicochemical

SMILES | Activity [1] [pmol] | Occ [2] [%] | Activity [3] | Activity [4] | solubility [5]
NCc1noc(-c2c3ccccc3nn2Cc2ccc3c(c2)OCO3)n1 | 9.11 | 96 | – | – | –
NCc1noc(-c2c3ccccc3nn2CCn2ccnc2)n1 | 2.72 | 28 | – | – | –
CC(C)(C)OC(=O)NCc1noc(-c2nn(Cc3ccc4c(c3)OCO4)c3ccccc23)n1 | 15.6 | 40 | – | Active | –
CC(=O)n1nc(-c2nc(CN)no2)c2ccccc21 | 4.05 | 20 | – | – | –
CC(=O)Nc1ccc(Cn2nc(-c3nc(CNC(=O)OC(C)(C)C)no3)c3ccccc32)cc1 | 2.23 | 62 | – | – | –
O=C(O)CCCCN(CCc1ccccc1OCc1ccc(CCc2ccccc2)cc1)Cc1ccc(C(=O)O)cc1 | – | – | inactive | Active | –

Now from value to compound:

Activity [1] [pmol] | Occ [2] [%] | Activity [3] | Activity [4] | solubility [5] | SMILES
2.33 | 21 | inactive | inactive | – | COc1ccc(Cn2nc(-c3nc(CN)no3)c3ccccc32)cc1
14.3 | 90 | – | Active | – | Cc1ccc(Cn2nc(-c3nc(CN)no3)c3ccccc32)cc1
2.08 | 94 | – | – | – | NCc1noc(-c2c3ccccc3nn2Cc2cccc(Cl)c2)n1
9.09 | 34 | – | Active | – | Cc1oncc1Cn1nc(-c2nc(CN)no2)c2ccccc21
– | – | – | – | Insoluble | Nc1nc(-c2nn(Cc3ccccc3F)c3ncccc23)ncc1C1CC1
3.22 | 101 | – | Active | – | Cc1ccccc1Cn1nc(-c2nc(CN)no2)c2ccccc21
